# Test results reported in ChEMBL document CHEMBL4219021, “Discovery of a Small-Molecule Degrader of Bromodomain and Extra-Terminal (BET) Proteins with Picomolar Cellular Potencies and Capable of Achieving Tumor Regression” (J Med Chem, 2018).
# Experiments:
# RS4-11 = assay: Cytotoxicity against human RS4:11 cells assessed as cell growth inhibition after 4 days by WST-8 assay; type: functional, cell-based; details: RS4-11, 96 h
# MOLM-13 = assay: Cytotoxicity against human MOLM13 cells assessed as cell growth inhibition after 4 days by WST-8 assay; type: functional, cell-based; details: MOLM-13, 96 h
# [1] = target: Protein cereblon/Bromodomain-containing protein 3/Cullin-4A (Homo sapiens) (UniProt Q15059+Q96SW2+Q13619); assay: Induction of cereblon/cullin 4A-mediated BRD3 degradation in human RS4:11 cells after 3 hrs by Western blot method; type: cell-based
# Chain of Protein cereblon/Bromodomain-containing protein 3/Cullin-4A (Homo sapiens) (Q13619 whole entry, looked up): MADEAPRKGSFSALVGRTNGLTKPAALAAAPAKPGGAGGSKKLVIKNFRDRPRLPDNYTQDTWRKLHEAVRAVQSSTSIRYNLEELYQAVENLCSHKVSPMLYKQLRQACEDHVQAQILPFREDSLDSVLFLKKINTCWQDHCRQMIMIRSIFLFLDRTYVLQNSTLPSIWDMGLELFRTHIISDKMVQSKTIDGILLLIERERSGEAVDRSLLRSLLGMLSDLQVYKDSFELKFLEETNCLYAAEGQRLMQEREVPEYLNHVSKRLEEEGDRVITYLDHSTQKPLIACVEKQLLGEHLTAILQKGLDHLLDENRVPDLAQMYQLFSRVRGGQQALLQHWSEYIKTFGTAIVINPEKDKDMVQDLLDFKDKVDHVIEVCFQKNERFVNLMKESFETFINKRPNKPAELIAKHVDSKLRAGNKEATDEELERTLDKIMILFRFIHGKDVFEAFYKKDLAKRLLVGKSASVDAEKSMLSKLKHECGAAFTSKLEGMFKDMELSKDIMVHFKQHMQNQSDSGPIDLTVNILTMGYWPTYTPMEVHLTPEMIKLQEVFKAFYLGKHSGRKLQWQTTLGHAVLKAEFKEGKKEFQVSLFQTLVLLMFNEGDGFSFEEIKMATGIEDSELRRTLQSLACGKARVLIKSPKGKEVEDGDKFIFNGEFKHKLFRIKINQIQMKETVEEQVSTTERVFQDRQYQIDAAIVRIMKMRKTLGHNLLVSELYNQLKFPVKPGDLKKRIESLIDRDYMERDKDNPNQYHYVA
# Chain of Protein cereblon/Bromodomain-containing protein 3/Cullin-4A (Homo sapiens) (Q15059 whole entry, looked up): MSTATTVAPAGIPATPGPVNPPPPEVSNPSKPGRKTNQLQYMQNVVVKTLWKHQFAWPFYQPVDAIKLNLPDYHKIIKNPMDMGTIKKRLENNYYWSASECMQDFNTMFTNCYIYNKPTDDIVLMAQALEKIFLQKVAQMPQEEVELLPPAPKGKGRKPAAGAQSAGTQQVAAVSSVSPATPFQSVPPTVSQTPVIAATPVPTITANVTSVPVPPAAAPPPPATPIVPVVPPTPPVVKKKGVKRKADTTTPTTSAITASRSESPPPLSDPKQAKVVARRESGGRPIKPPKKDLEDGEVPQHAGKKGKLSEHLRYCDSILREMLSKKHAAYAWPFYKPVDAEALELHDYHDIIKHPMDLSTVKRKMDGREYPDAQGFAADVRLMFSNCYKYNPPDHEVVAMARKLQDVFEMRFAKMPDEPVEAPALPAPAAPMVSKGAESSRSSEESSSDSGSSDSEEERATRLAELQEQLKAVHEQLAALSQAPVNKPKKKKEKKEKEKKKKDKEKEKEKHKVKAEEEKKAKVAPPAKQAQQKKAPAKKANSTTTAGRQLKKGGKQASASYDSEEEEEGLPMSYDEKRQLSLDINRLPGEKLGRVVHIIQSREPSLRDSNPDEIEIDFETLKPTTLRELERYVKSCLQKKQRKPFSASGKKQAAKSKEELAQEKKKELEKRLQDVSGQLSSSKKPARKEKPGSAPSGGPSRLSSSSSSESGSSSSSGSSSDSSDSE
# Chain of Protein cereblon/Bromodomain-containing protein 3/Cullin-4A (Homo sapiens) (Q96SW2 whole entry, looked up): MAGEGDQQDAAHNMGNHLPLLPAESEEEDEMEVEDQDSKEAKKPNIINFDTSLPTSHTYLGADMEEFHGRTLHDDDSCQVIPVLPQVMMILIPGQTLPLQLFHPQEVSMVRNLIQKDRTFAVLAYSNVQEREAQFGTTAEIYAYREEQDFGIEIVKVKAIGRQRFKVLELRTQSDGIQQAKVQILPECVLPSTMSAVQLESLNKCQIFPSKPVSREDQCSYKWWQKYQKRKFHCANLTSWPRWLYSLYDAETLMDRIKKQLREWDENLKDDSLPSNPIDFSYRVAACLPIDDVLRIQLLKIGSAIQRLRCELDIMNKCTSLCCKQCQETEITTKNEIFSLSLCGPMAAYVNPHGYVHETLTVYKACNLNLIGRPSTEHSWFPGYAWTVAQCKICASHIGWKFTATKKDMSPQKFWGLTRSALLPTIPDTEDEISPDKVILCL
# Procedure, shortened: (§1)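 RS4;11 cells (2 × 10⁶/well) treated for 3 h at the indicated concentrations. Lysed in RIPA with protease inhibitors and immunoblotted for BRD2, BRD3 and BRD4 with specific antibodies.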
# [2] = target: Protein cereblon/Bromodomain-containing protein 4/Cullin-4A (Homo sapiens) (UniProt O60885+Q96SW2+Q13619); assay: Induction of cereblon/cullin 4A-mediated BRD4 degradation in human RS4:11 cells after 3 hrs by Western blot method; type: cell-based
# Procedure, shortened: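 Western blot of RS4;11 cells (2 × 10⁶ cells/well) in RPMI 1640 with 10% FBS, 37 °C, 5% CO₂, used within three months of thawing. Compound exposure was 3 h or 24 h at the indicated concentrations. Cells were lysed in RIPA with protease inhibitors, and BRD2, BRD3 and BRD4 were detected with specific antibodies, with GAPDH as loading control.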
# [3] = target: Protein cereblon/Bromodomain-containing protein 2/Cullin-4A (Homo sapiens) (UniProt P25440+Q96SW2+Q13619); assay: Induction of cereblon/cullin 4A-mediated BRD2 degradation in human RS4:11 cells after 3 hrs by Western blot method; type: cell-based; procedure, shortened: as §1
# Chain of Protein cereblon/Bromodomain-containing protein 2/Cullin-4A (Homo sapiens) (P25440 whole entry, looked up): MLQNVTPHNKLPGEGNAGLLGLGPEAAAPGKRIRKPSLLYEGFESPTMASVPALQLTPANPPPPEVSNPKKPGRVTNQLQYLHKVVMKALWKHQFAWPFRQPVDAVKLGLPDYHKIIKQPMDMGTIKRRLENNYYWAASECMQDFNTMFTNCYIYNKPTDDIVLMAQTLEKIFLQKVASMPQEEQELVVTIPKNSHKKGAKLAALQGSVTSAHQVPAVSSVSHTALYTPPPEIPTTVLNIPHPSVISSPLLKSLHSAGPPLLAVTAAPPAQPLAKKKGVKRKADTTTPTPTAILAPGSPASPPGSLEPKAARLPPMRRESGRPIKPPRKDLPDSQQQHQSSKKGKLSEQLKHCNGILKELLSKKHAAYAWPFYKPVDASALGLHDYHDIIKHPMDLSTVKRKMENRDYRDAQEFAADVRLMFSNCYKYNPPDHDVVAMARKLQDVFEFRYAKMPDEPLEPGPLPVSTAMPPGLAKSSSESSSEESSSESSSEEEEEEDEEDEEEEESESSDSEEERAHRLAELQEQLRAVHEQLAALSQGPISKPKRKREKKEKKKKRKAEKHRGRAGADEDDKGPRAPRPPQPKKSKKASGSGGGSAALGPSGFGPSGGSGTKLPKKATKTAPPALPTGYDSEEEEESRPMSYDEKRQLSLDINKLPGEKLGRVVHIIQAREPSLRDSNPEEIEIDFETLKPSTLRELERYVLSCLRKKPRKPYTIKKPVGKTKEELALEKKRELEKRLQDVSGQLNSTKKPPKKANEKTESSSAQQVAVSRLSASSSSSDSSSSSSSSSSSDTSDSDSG
# Chain of Protein cereblon/Bromodomain-containing protein 2/Cullin-4A (Homo sapiens) (Q13619 whole entry, looked up): as the sequence (Q13619 whole entry, looked up) above
# Chain of Protein cereblon/Bromodomain-containing protein 2/Cullin-4A (Homo sapiens) (Q96SW2 whole entry, looked up): as the sequence (Q96SW2 whole entry, looked up) above
Activity [1],Activity [2],Activity [3],Structure (SMILES),IC50 (RS4-11),IC50 (MOLM-13)
,,,CCn1nc(C2CC2)cc1Nc1nc(C(=O)NCCCNc2cccc3c2C(=O)N(C2CCC(=O)NC2=O)C3=O)nc2[nH]c3cc(-c4c(C)noc4C)c(OC)cc3c12 (configuration not stated),2.4 nM,9.5 nM
,,,CCn1nc(C2CC2)cc1Nc1nc(C(=O)NCCCCCCc2cccc3c2C(=O)N(C2CCC(=O)NC2=O)C3=O)nc2[nH]c3cc(-c4c(C)noc4C)c(OC)cc3c12 (configuration not stated),0.17 nM,2.5 nM
,,,CCn1nc(C2CC2)cc1Nc1nc(C(=O)NCCCCCc2cccc3c2C(=O)N(C2CCC(=O)NC2=O)C3=O)nc2[nH]c3cc(-c4c(C)noc4C)c(OC)cc3c12 (configuration not stated),0.14 nM,2.1 nM
,,,CCn1nc(C2CC2)cc1Nc1nc(C(=O)NCCCCCCNc2cccc3c2C(=O)N(C2CCC(=O)NC2=O)C3=O)nc2[nH]c3cc(-c4c(C)noc4C)c(OC)cc3c12 (configuration not stated),0.63 nM,3.7 nM
,,,CCn1nc(C2CC2)cc1Nc1nc(C(=O)NCCOCCCc2cccc3c2CN(C2CCC(=O)NC2=O)C3=O)nc2[nH]c3cc(-c4c(C)noc4C)c(OC)cc3c12 (configuration not stated),0.9 nM,5.4 nM
,,,CCn1nc(C2CC2)cc1Nc1nc(C(=O)NCCOCCCc2cccc3c2C(=O)N(C2CCC(=O)NC2=O)C3=O)nc2[nH]c3cc(-c4c(C)noc4C)c(OC)cc3c12 (configuration not stated),0.42 nM,5.9 nM
,,,COc1cc2c(cc1-c1c(C)noc1C)[nH]c1nc(C(=O)NCCCCCc3cccc4c3CN(C3CCC(=O)NC3=O)C4=O)ncc12 (configuration not stated),> 1000 nM,> 1000 nM
,,,CCn1nc(C2CC2)cc1Nc1nc(C(=O)NCCCCCCCOc2cccc3c2C(=O)N(C2CCC(=O)NC2=O)C3=O)nc2[nH]c3cc(-c4c(C)noc4C)c(OC)cc3c12 (configuration not stated),0.48 nM,3.9 nM
,,,CCn1nc(C2CC2)cc1Nc1nc(C(=O)NCCCCNc2cccc3c2C(=O)N(C2CCC(=O)NC2=O)C3=O)nc2[nH]c3cc(-c4c(C)noc4C)c(OC)cc3c12 (configuration not stated),0.45 nM,5 nM
Dose-dependent effect,Dose-dependent effect,Dose-dependent effect,CCn1nc(C2CC2)cc1Nc1nc(C(=O)NCCCCCCc2cccc3c2CN(C2CCC(=O)NC2=O)C3=O)nc2[nH]c3cc(-c4c(C)noc4C)c(OC)cc3c12 (configuration not stated),0.037 nM,1 nM
Dose-dependent effect,Dose-dependent effect,Dose-dependent effect,CCn1nc(C2CC2)cc1Nc1nc(C(=O)NCCCCc2cccc3c2CN(C2CCC(=O)NC2=O)C3=O)nc2[nH]c3cc(-c4c(C)noc4C)c(OC)cc3c12 (configuration not stated),0.98 nM,13.7 nM
Dose-dependent effect,Dose-dependent effect,Dose-dependent effect,CCn1nc(C2CC2)cc1Nc1nc(C(=O)NCCCc2cccc3c2CN(C2CCC(=O)NC2=O)C3=O)nc2[nH]c3cc(-c4c(C)noc4C)c(OC)cc3c12 (configuration not stated),9.6 nM,72.3 nM
,,,CCn1nc(C2CC2)cc1Nc1nc(C(=O)NCCCCNC(=O)CNc2cccc3c2C(=O)N(C2CCC(=O)NC2=O)C3=O)nc2[nH]c3cc(-c4c(C)noc4C)c(OC)cc3c12 (configuration not stated),2.5 nM,19.9 nM
,,,CCn1nc(C2CC2)cc1Nc1nc(C(=O)NCCNc2cccc3c2C(=O)N(C2CCC(=O)NC2=O)C3=O)nc2[nH]c3cc(-c4c(C)noc4C)c(OC)cc3c12 (configuration not stated),4.8 nM,68.7 nM
